The test relates to HEK293 thallium flux, FluoZin-2 fluorescence, ouabain+bumetanide. The experiment in a line: parental HEK thallium flux modulation, ouabain plus bumetanide, dose response, counter-screen for KCC2 modulator project, HEK cells, counterscreen 2 (AID 1735). An outline of the steps:
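material = HEK cells | medium = HEPES-buffered HBSS with 0.2 mM ouabain and 2 mM bumetanide | compound dosing = 11-point threefold dilution series, top dose 30 µM | timing = overnight plating, 10–20 s after thallium read | measured by = FluoZin-2 fluorescence | measure = Initial-fluorescence-normalized slope 10–20 s post-thallium, EC50 by variable-slope sigmoid | replication = triplicate, replicates fitted separately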
(In general: Counterscreens check selectivity or assay interference.)

Inconclusive results are not listed. The source made the active and inactive calls.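 Rule for the calls: active = sigmoid dose curve converging in at least two of three replicates, including loose fits with few points beside the midpoint; inactive = curve converging in fewer than two replicates.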

The term EC50 denotes the concentration giving half of the maximal effect. Take `COc1ccc(N2C(=S)N=C(Nc3cccc(C)c3)C23CCCCC3)cc1`: the EC50 was 2620 nM.

As to `N=C1SCC(=O)N1c1ncc(Cc2cccc(Cl)c2)s1`, the EC50 was 3030 nM. Take `NC(=S)N=Nc1c(O)n(Cc2ccc(F)cc2)c2ccccc12`: the EC50 was 2200 nM. Then `Cc1ccc(-c2n[nH]c(=S)n2/N=C/C=C\c2ccccc2[N+](=O)[O-])cc1`, with 643 nM; and `COc1ccc(Cn2c(=S)[nH]c3ccccc32)cc1`, with 397 nM. The result for `Cc1nn(-c2nc3ccccc3[nH]2)c(N)c1-c1ccccc1` reads 2460 nM. As to `CC(=O)c1cccc(NC(=S)NC(=O)c2ccc(C)cc2)c1`, the EC50 is 1580 nM. For `CCOc1[nH]n(-c2ccccc2)c(=O)c1C=Nc1ccc(F)cc1F`, the EC50 is 2200 nM. Then `Cc1onc(-c2ccccc2Cl)c1C(=O)NC(=S)Nc1ccc(C(C)C)cc1`, with 246 nM; and `O=[N+]([O-])c1ccc(-c2cn(-c3ccccc3F)c(=S)[nH]2)cc1`, with 520 nM; and `COC(=O)[C@@H](NC(=O)O[C@@H]1C(=O)c2ccc(OC)cc2O[C@H]1c1cccc(C(F)(F)F)c1)C(C)C`, with 612 nM. The result for `S=C(NCCc1ccccc1)N/N=C/c1cccc(Cl)c1Cl` reads 14300 nM (inactive). Then `CCOc1ccc2nc(SC3CC(=O)N(c4cccc(OC)c4)C3=O)sc2c1` (stereo not drawn), with 3200 nM; and `O=C(NC(=S)Nc1nc(-c2cccc([N+](=O)[O-])c2)cs1)c1cc(Cl)ccc1Cl`, with 689 nM; and `NC(=S)N=Nc1c(O)n(Cc2ccccc2)c2ccccc12`, with 88.3 nM (inactive). For the compound `CCOCCCNC(=O)c1ccc(-n2c(=S)[nH]c3ccccc3c2=O)cc1`, the EC50 was 24200 nM (inactive). Turning to `O=C(NC(=S)Nc1ccc2c(c1)OCO2)c1ccc(Cl)cc1`, the EC50 was 58.5 nM (inactive). For the compound `COC(=O)c1sccc1NC(=S)OC`, the EC50 was 1580 nM.

Values taken from PubChem BioAssay AID1735 (Vanderbilt High Throughput Screening Facility, 2009).
